Measured values taken from article PMC3680370 (Journal of medicinal chemistry, 2012).

Tests used:
[1] = test system: primary cortical cultured neurons; test: Transient OGD followed by reoxygenation in primary neuronal cultures; format: cell-based, rat; conditions: for neuroprotection against OGD: primary neurons, 50 μM
Outline: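 Cortical neurons came from E17 Sprague Dawley rat embryos. They were plated at 3×10^5 cells/cm2 on poly-L-lysine, then kept in serum-free neurobasal/B27 medium. On day 8–10, cultures had 2 h OGD at 37°C (95% N2/5% CO2) in deoxygenated, glucose-free HEPES-buffered salt solution, pH 7.4. They then had 24 h normoxic reoxygenation in fresh medium. Test compound (50 μM) was present throughout. Viability was read by MTT, death by LDH.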

[2] = test system: rat primary cortical neurons; test: NMDA induced cytotoxicity in primary neurons; format: cell-based; conditions: NMDA 100 μM; compounds 50 μM
[3] = test system: primary cortical cultures; format: cell-based, rat; conditions: drug 50 μM; for effect of GABAA blockade by picrotoxin on neuroprotection: picrotoxin 100 μM added 1 h before glutamate 100 μM, MTT at 24 h
Outline: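 Cortical neurons from E17 Sprague Dawley rat embryos, plated at 3×10^5 cells/cm2 on poly-L-lysine and switched to serum-free neurobasal/B27 at 24 h, were used at 10–11 DIV. Picrotoxin 100 μM was given 1 h before glutamate 100 μM, or omitted in a parallel run. Test compound or muscimol (50 μM final) followed 1 h after glutamate. MTT survival at 24 h was normalised to vehicle controls; mean ± SEM, n=6.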

[4] = Brain bioavailability by LC-MS/MS; format: in vivo; conditions: mice, 20 min after i.p. administration; for MZ metabolite in the brain after NO-chimera administration: metabolite 22a from 32a, 26 from 28
Outline: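 Male C57BL/6 mice (8–10 weeks, 20–25 g) got one i.p. dose of 4.5 μmol/kg, equimolar with the parent methylthiazole, at 0.1 ml/25 g; four mice per drug. Brains were taken 20 min post-dose and extracted with cold acetonitrile/MeOH (1:1) plus internal standard. After homogenising, 4°C centrifugation and re-extraction, extracts were cleared at −20°C and dried under N2. Analytes were measured by C18 HPLC (formic acid gradient).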

[5] = test system: SH-SY5Y cell cultures; test: Excitotoxic insults; format: cell-based, human; conditions: excitotoxic insults including glutamate, NMDA, OGD; data not shown
[6] = test system: rabbits; conditions: cited from earlier work
[7] = test system: rats with cognitive deficits in the cholinergic systems of the basal forebrain; conditions: cited from earlier work
[8] = Stability of NO-chimera in neutral phosphate buffer; format: physicochemical; conditions: for stability in phosphate buffer: phosphate buffer 100 mM, pH 7.4, room temperature, HPLC-UV or LC-MS
Outline: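 NO-chimeras were incubated in 100 mM phosphate buffer, pH 7.4, at room temperature in the HPLC autosampler. Aliquots were injected repeatedly, at intervals set by each compound's stability (about 7 or 67 min). Analysis used reverse-phase C18 HPLC with UV at 254 nm and a water/methanol vs acetonitrile gradient with 0.1% formic acid. Percent remaining was the parent:internal-standard peak-area ratio over the time-zero value.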

4-Butyl-1-[(4-methyl-5-thiazolyl)phenylmethyl]-1H-1,2,3-triazole [5a]
% normalized to CMZ after OGD ([1]; test compounds 50 μM during 2-hour OGD and 24-hour reoxygenation, MTT assay at 24 h normalized to vehicle (0% survival) and CMZ (100% survival), mean ± SEM (n=6)): 26.8 ± 5.2%

Cc1ncsc1C(c1ccccc1)n1cc(-c2cccnc2)nn1 (centres unmarked) [5d, 3-[1-[(4-methyl-5-thiazolyl)phenylmethyl]-1H-1,2,3-triazol-4-yl]pyridine]
neuroprotection against NMDA induced cytotoxicity [2]: excellent neuroprotectant
neuroprotection against OGD [1]: excellent neuroprotectant

Cc1ncsc1C(CO)c1ccccc1 (stereo not drawn) [22a, β-phenyl-4-methyl-5-thiazoleethanol]
effect of GABAA blockade by picrotoxin on neuroprotection [3]: mirrored that by muscimol

Cc1ncsc1C(CO[N+](=O)[O-])c1ccccc1 (stereo not drawn) [32a, β-phenyl-(4-methyl-5-thiazolyl)ethane-1-nitrate]
brain bioavailability of NO-chimera [4]: good brain bioavailability
MZ metabolite in the brain after NO-chimera administration [4]: observed in the brain

Cc1ncsc1CCCl [CMZ, clomethiazole, reference compound]
neuroprotection against NMDA induced cytotoxicity [2]: inhibited reproducibly
neuroprotection in SH-SY5Y cells [5]: did not produce robust and reproducible neuroprotection

Cc1ncsc1CCO [HMZ, 5-(2-hydroxyethyl)-4-methylthiazole]
anticonvulsant activity [6]: anticonvulsant agent

Cc1ncsc1CCO[N+](=O)[O-] [compound 1]
learning and memory [7]: significantly improved learning and memory

Cc1ncsc1C(c1ccccc1)n1cc(-c2cncc(O)c2)nn1 (centres unmarked) [compound 16, 5-[1-[(4-Methyl-5-thiazolyl)phenylmethyl]-1H-1,2,3-triazol-4-yl]-3-pyridinol]
neuroprotection against OGD [1]: retained neuroprotective efficacy comparable to CMZ

Cc1ncsc1C(CO)n1cc(-c2cccnc2)nn1 (stereo not drawn) [compound 26, [1-[β-(4-Methyl-5-thiazolyl)ethanol]-4-(3-pyridinyl)]-1H-1,2,3-triazole]
effect of GABAA blockade by picrotoxin on neuroprotection [3]: intermediate neuroprotective mechanisms

Cc1ncsc1C(CO[N+](=O)[O-])n1cc(-c2cccnc2)nn1 (stereo not drawn) [compound 28, β-(4-methyl-5-thiazolyl)-[4-(3-pyridinyl)-1H-1,2,3-Triazole-1-ethane]-1-nitrate]
stability in phosphate buffer [8]: stability over 5 days at room temperature
MZ metabolite in the brain after NO-chimera administration [4]: readily detected

Cc1ncsc1C(CO[N+](=O)[O-])n1nncc1-c1cccnc1 (stereo not drawn) [compound 29, β-(4-methyl-5-thiazolyl)-[5-(3-pyridinyl)-1H-1,2,3-Triazole-1-ethane]-1-nitrate]
stability in phosphate buffer [8]: stability over 5 days at room temperature

Cc1ncsc1C(Cc1ccccc1)O[N+](=O)[O-] (stereo not drawn) [compound 33, α-(Phenylmethyl)-(4-methyl-5-thiazolyl)methanenitrate]
stability in phosphate buffer [8]: stability over 5 days at room temperature

Cc1ncsc1C(OC(=O)C1(CO[N+](=O)[O-])CC1)c1ccccc1 (centres unmarked) [compound 36, [1-[(nitrooxy)methyl]cyclopropanecarboxyl]-[(4-methyl-5-thiazolyl)phenylmethyl] ester]
half-life ([8]; phosphate buffer, pH 7.4): ~30 min

Cc1ncsc1C(OCCOCCO[N+](=O)[O-])c1ccccc1 (centres unmarked) [compound 40, 1-nitrooxy-2-[2-[(4-methyl-5-thiazolyl)phenylmethoxy]ethoxy]ethane]
stability in phosphate buffer [8]: stability over 5 days at room temperature

Cc1ncsc1C(OCCOCCO)c1ccccc1 (centres unmarked) [compound 41, [2-[(4-methyl-5-thiazolyl)phenylmethoxy]ethoxy]ethanol]
effect of GABAA blockade by picrotoxin on neuroprotection [3]: intermediate neuroprotective mechanisms

Cc1ncsc1C(NC(=O)OCCCCO[N+](=O)[O-])c1ccccc1 (centres unmarked) [compound 43, N-[(4-Methyl-5-thiazolyl)phenylmethyl]-[4-(nitrooxy)butyl] carbamate]
stability in phosphate buffer [8]: stable

Cc1ncsc1C(NC(=O)C1(CO[N+](=O)[O-])CC1)c1ccccc1 (centres unmarked) [compound 44, N-[(4-methyl-5-thiazolyl)phenylmethyl]-1-[(nitrooxy)methyl]cyclopropanecarboxamide]
stability in phosphate buffer [8]: stable

NCc1cc(O)no1 [muscimol, Muscimol, reference compound]
neuroprotection against glutamate toxicity ([3]; glutamate 100 μM, 24 h, MTT): effective neuroprotection
effect of GABAA blockade by picrotoxin on neuroprotection [3]: lost and reversed
